In ChEMBL document CHEMBL4732088, “Identification and optimization of piperlongumine analogues as potential antioxidant and anti-inflammatory agents via activation of Nrf2” (Eur J Med Chem, 2021):
Activity calls are given as the source filed them. The calls are words filed in the database; no cut-off is given here.

Assays:
[1] = target: T1, Nuclear factor erythroid 2-related factor 2 (Rattus norvegicus) (UniProt O54968); experiment: Activation of Nrf2 in rat PC12 cells assessed as increase in HO-1 protein level at 20 uM after 12 hrs by Western blot analysis; type: cell-based; settings: PC-12, filed as activator
T1 sequence (whole entry): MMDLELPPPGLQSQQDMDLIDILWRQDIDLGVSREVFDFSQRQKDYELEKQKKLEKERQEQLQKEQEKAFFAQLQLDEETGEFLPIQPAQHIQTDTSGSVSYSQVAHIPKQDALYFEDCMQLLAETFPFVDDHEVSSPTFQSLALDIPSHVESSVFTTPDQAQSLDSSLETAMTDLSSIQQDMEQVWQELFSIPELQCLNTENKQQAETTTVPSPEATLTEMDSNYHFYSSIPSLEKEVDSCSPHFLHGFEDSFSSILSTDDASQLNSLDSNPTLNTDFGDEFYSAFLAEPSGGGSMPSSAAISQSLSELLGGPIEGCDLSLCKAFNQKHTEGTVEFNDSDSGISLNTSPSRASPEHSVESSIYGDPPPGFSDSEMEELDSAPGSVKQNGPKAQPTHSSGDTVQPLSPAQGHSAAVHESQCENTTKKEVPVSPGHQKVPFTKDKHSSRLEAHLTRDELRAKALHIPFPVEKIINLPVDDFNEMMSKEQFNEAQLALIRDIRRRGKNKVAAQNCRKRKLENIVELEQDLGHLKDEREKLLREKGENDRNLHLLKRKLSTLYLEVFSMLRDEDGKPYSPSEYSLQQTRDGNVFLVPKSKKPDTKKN

[2] = Effective permeability of compound by PAMPA-BBB assay; type: ADME; settings: read-out: Peff
PC-12 [3] = experiment: Protection against H2O2-induced apoptosis in rat PC12 cells assessed as viable cells at 5 uM incubated for 24 hrs by annexin V FITC/propidium iodide staining based flow cytometry (reference value: 79.3 %); type: functional; settings: read-out: Activity
PC-12 [4] = experiment: Protection against 6-OHDA-induced apoptosis in rat PC12 cells assessed as necrotic cells at 5 uM incubated for 24 hrs by annexin V FITC/propidium iodide staining based flow cytometry (reference value: 1.1 %); type: functional
PC-12 [5] = experiment: Protection against 6-OHDA-induced mitochondrial dysfunction in rat PC12 cells assessed as change in mitochondrial membrane potential loss at 10 uM pretreated with compound followed by 6-OHDA addition by JC-1 staining based flow cytometry (reference value: 26.8 %); type: functional
In short: (§1)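 Mitochondrial membrane potential in PC12 cells pretreated with compound (5, 10, 20 μM), then exposed to H₂O₂ (200 μM) or 6-OHDA (150 μM). JC-1 staining, red-to-green fluorescence shift read by flow cytometry. Mean ± SD, n = 3.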

PC-12 [6] = experiment: Protection against H2O2-induced apoptosis in rat PC12 cells assessed as necrotic cells at 5 uM incubated for 24 hrs by annexin V FITC/propidium iodide staining based flow cytometry (reference value: 0.6 %); type: functional
PC-12 [7] = experiment: Prevention of 6-OHDA-induced calcium overload in rat PC12 cells assessed as reduction in intracellular free calcium by measuring mean fluorescence intensity at 10 uM pretreated with compound followed by 6-OHDA addition measured after 24 hrs by Fluo-3AM based fluorescence assay (reference value: 6708.18%); type: functional
[8] = target: T2, Nuclear factor erythroid 2-related factor 2 (Mus musculus) (UniProt Q60795); experiment: Activation of Nrf2 in mouse BV2 cells assessed as upregulation of TrxR1 protein expression after 24 hrs by Western blot analysis; type: cell-based; settings: BV-2, filed as activator, dose 5-20 µM
T2 sequence (whole entry): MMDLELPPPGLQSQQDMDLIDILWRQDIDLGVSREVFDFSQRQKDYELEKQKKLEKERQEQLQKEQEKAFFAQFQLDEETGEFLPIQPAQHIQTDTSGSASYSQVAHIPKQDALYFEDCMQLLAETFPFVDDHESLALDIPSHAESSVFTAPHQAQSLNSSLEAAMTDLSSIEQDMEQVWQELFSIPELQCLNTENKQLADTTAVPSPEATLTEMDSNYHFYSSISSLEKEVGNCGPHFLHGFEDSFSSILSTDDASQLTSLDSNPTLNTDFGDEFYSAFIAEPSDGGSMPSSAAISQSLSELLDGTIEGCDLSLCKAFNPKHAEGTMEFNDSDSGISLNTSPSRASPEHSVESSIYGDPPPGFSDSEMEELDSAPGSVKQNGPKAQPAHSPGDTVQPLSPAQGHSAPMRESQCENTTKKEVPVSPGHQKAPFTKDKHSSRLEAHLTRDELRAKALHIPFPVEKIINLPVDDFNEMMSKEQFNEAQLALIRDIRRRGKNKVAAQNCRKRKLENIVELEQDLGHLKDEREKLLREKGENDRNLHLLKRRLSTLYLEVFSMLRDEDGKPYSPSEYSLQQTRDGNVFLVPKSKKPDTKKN
In short: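 BV2 microglia exposed to compound for 24 h over a concentration series; Nrf2, NQO1, HO-1, TrxR1, GCLM and GCLC protein levels read by Western blot.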

PC-12 [9] = experiment: Protection against H2O2-induced oxidative damage in rat PC12 cells assessed as intracellular ROS level by measuring mean fluorescence intensity at 20 uM pretreated with compound followed by H2O2 stimulation by DCFH-DA staining based flow cytometry (reference value: 233032.55); type: functional
PC-12 [10] = experiment: Cytoprotective activity against 6-OHDA-induced neurotoxicity in rat PC12 cells assessed as reduction in LDH release at 5 to 20 uM preincubated for 24 hrs followed by 6-OHDA treatment by LDH assay; type: functional, cell-based; settings: dose 5-20 µM
In short: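 PC12 cells pretreated with compound (5, 10, 20 μM) for 24 h, then H₂O₂ or 6-OHDA; membrane damage read as LDH leakage; mean ± SD of three independent experiments.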

PC-12 [11] = experiment: Protection against 6-OHDA-induced apoptosis in rat PC12 cells assessed as late apoptotic cells at 10 uM incubated for 24 hrs by annexin V FITC/propidium iodide staining based flow cytometry (reference value: 7.6 %); type: functional
PC-12 [12] = experiment: Neuroprotective activity against H2O2-induced cell damage in rat PC12 cells assessed as cell viability at 20 uM after 24 hrs by MTT assay (reference value: 46 +/- 4.12 %); type: functional; settings: read-out: Activity
BV-2 = experiment: Antiinflammatory activity in mouse BV2 cells transfected with Nrf2 siRNA assessed as reduction in LPS-induced NO production at 20 uM pretreated with compound followed by LPS stimulation for 18 hrs
PC-12 [13] = experiment: Protection against H2O2-induced mitochondrial dysfunction in rat PC12 cells assessed as change in mitochondrial membrane potential loss at 20 uM pretreated with compound followed by H2O2 addition by JC-1 staining based flow cytometry (reference value: 21.3 %); type: functional; in short: as §1
PC-12 [14] = experiment: Protection against 6-OHDA-induced apoptosis in rat PC12 cells assessed as late apoptotic cells at 20 uM incubated for 24 hrs by annexin V FITC/propidium iodide staining based flow cytometry (reference value: 7.6 %); type: functional
PC-12 [15] = experiment: Protection against 6-OHDA-induced mitochondrial dysfunction in rat PC12 cells assessed as change in mitochondrial membrane potential at 5 uM pretreated with compound followed by 6-OHDA addition by JC-1 staining based flow cytometry (reference value: 73.2 %); type: functional; in short: as §1
[16] = Antioxidant activity assessed as ABTS radical scavenging activity; type: functional

## CCN(C)C(=O)N1CCN(C(=O)/C=C/c2ccc(F)cc2)C1=O
[1]
  Activity: Active
[2]
  Papp: 6.78 ×10⁻⁶ cm/s
PC-12 [3]
  viability at 5 µM: 84.1%
PC-12 [4]
  Activity: 1%
PC-12 [5]
  Activity: 16.3%
PC-12 [6]
  Activity: 0.9%
PC-12 [7]
  Flu intensity: 4204.33
[8]
  Activity: Dose-dependent effect
PC-12 [9]
  Flu intensity: 130822.7
PC-12 [10]
  Activity: Active
PC-12 [11]
  Activity: 6.3%
PC-12 [12]
  viability at 20 µM: 75%
BV-2
  Activity: inactive
PC-12 [13]
  Activity: 7.2%
PC-12 [14]
  Activity: 5%
PC-12 [15]
  Activity: 79.4%
[16]
  Activity: inactive
